FLuc inh counter – inhibits firefly luciferase, flagging false hits in luciferase inhibition screens; inhibition, % at 10 µM; AID 1006; ATPLite firefly luciferase biochemical luminescence, 10 min; 200,000 compounds, 1.5% hits; P08659;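 active = inhibition above about 50% when tested at 10 µM, limit read from the data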
Measles CPE – protection of cells from measles virus; Measles virus-infected cells, CPE protection, absorbance; protection (pct of control), % at 4 µM; 140,000 compounds, 1.5% hits; AID 841; in the data active = protection mostly above about 24%, no sharp cut-off; inactive = mostly below about 26%
Redox H2O2 prof – compounds producing H2O2 with reducing agent – biochemical, NIH compound library profiling, artefact control for MLSCN library redox annotation, primary screen; DTT-dependent redox cycling H2O2, phenol red/HRP absorbance; 100% = 100 µM peroxide control, 0% = buffer; 200,000 compounds, 0.03% hits; activation, % at 10 µM; AID 878;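 active = activation of at least 50% relative to the plate's high and low controls in the primary single-dose screen; inactive = activation below 50%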;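 also: compound incubated with DTT at 0.8 mM final as the reducing agent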
ABCG2 block – human ABCG2 inhibition, ABCB1 as counter-screen; inhibition, % at 6.6 µM; IgMXP3 cells, JC-1 efflux, flow cytometry; 190,000 compounds, 0.1% hits;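 active = inhibition above 80%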
Target sequence (Q9UNQ0 whole entry, looked up): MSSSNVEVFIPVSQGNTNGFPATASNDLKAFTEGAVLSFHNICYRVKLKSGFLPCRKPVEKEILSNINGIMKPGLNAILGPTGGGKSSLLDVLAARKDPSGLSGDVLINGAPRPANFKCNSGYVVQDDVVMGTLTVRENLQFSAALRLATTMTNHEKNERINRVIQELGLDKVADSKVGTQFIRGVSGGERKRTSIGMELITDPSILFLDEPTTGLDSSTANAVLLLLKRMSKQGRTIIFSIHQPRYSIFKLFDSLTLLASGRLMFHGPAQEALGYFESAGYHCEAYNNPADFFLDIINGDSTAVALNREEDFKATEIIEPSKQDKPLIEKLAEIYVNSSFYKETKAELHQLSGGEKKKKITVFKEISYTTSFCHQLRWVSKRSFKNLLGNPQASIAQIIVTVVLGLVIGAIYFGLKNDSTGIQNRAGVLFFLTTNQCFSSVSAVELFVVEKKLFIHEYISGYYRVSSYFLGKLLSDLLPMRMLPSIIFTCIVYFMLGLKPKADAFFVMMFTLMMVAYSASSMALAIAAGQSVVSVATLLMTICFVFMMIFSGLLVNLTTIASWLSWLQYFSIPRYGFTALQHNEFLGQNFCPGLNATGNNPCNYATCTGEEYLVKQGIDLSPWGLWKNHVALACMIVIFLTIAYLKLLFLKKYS
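Incubation: cells with compound and JC-1, 10 min at 25 °C, rotating, no wash / Test system: IgMXP3 (ABCG2) plus far-red-tagged CCRF-Adr (ABCB1) cells / Compound dosing: one concentration, 6.6 µM final / Also added: JC-1 fluorescent substrate / Evaluation: efflux inhibition in percent versus controls / Detection: flow cytometry, 530 nm JC-1 signal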
ABCB1 block – human ABCB1 inhibition, ABCG2 as counter-screen; P08183; CCRF-Adr cells, JC-1 efflux, flow cytometry; 190,000 compounds, 0.067% hits; inhibition, % at 6.6 µM; in the data active = inhibition above about 40%;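 also: higher value means more JC-1 retained so stronger ABCB1 efflux block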
FLuc act counter – affects firefly luciferase, flagging false hits in luciferase stimulation screens; P08659; 200,000 tested, under 10 active; ATPlite luciferase biochemical, luminescence, 10 min; 0 = ATP-free wells, 1 = DMSO control; activation factor at 10 µM;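 active = luciferase activation factor, scaled between plate controls, of at least 2 with compound at 10 µM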
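Assay system: Luciferase/luciferin detection reagent, cell-free biochemical luciferase assay / Read-out: luciferase activation / Benchmarks: No-ATP low control, compound-free enzyme-plus-ATP high control / Medium: PBS buffer for ATP / Detection: luminescence measurement of luciferase light output / Schedule: 10 min at ambient temperature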
A number is an active result; i = inactive; nt = no result shown. Shown are actives, neighbours in structure and some others; about 2.7% of the full set was active somewhere.

SMILES	FLuc inh counter	Measles CPE	Redox H2O2 prof	ABCG2 block	ABCB1 block	FLuc act counter
Cc1ccccc1C(=O)NC1CCN(CC(=O)Nc2c(C)cccc2C)CC1	i	38.8	i	i	i	i
Cc1cccc(C)c1NS(=O)(=O)c1ccc(OCCNS(C)(=O)=O)cc1	81	nt	i	i	i	i
CC(=O)/C(=N/Nc1ccccc1)Sc1nnc(C(O)c2ccccc2)n1-c1ccccc1 (configuration not stated)	i	i	i	i	i	i
O=C(CCc1ccccc1)NC(=S)NCc1ccco1	i	nt	i	i	i	i
CC(=O)NS(=O)(=O)c1ccc(NC(=S)NC(=O)COc2ccccc2C)cc1	i	i	i	i	i	i
CSc1nnc(NC(=O)c2ccc(S(=O)(=O)N(C)C)cc2)s1	60	nt	i	i	i	i
COc1ccc(-c2cn3cc(C)ccc3n2)cc1Br	94.2	i	i	i	i	i
COc1cc(OC)cc(C(=O)NC2=NCCS2)c1	i	i	i	i	i	i
Cc1nn(-c2ccccn2)c2c1C(c1c(F)cccc1Cl)C1=C(N2)c2ccccc2C1=O (configuration not stated)	i	i	i	i	i	i
Cc1cc(NC(=O)c2ccco2)ncc1NC(=O)Cc1ccccc1	i	31	i	i	i	i
Cc1ccoc1C(=O)NCc1occc1C(=O)O	i	41	i	i	i	i
CC(=O)c1ccc2c(c1)C1C=CCC1C(c1ccc(S(=O)(=O)N3CCOCC3)cc1)N2 (configuration not stated)	i	89.8	i	i	i	i
COc1ccccc1N1CCN(C(CNS(=O)(=O)c2ccccc2)c2cccnc2)CC1 (configuration not stated)	i	33	i	i	i	i
Cc1nn(C)c(C)c1Nc1ccc(N2C(=O)C3CC=CCC3C2=O)cc1[N+](=O)[O-] (configuration not stated)	i	nt	i	i	i	i
CCOc1cccc(C(=O)Nc2ccc3oc(Cc4ccc(Cl)cc4)nc3c2)c1	i	33	i	i	i	i
CN(C(=O)COC(=O)c1nc(Cl)c(Cl)c(Cl)c1Cl)C1CCS(=O)(=O)C1 (configuration not stated)	i	nt	i	i	i	i
O=C(CSc1cn(Cc2ccccc2)c2ccccc12)Nc1nccs1	50.3	i	i	i	i	i
CC(C)OC(=O)c1sc2nc(-c3ccccc3)ccc2c1N	72.7	i	i	i	i	i
COCCn1c(C)cc(C(=O)COC(=O)c2n[nH]c3ccccc23)c1C	93.5	i	i	i	i	i
Cc1ccc(C(=O)Nc2nc3ccccc3s2)s1	60	i	i	i	i	i
O=C(/C=C/Nc1ccccc1)c1ccc(Oc2ncccn2)cc1	i	i	i	i	i	i
Cc1nc(CCNC(=O)Cc2ccc(Cl)cc2)cs1	i	38.9	i	i	i	i
O=C(CSc1ccccc1)Nc1nccs1	i	nt	i	i	i	i
COc1ccc2c(c1)Cc1sc(NC(=O)c3ccco3)nc1-2	i	i	i	i	i	i
Cc1ccc(NC(=S)NCCc2ccccc2)nc1	i	nt	i	i	i	i
SMILES	FLuc inh counter	Measles CPE	Redox H2O2 prof	ABCG2 block	ABCB1 block	FLuc act counter
Cc1cc(C)n(-c2ccc(C(=O)OCC(=O)Nc3ccc([N+](=O)[O-])cc3)cc2)n1	i	44	i	i	i	i
COCCNc1nnc(SCC(=O)c2c[nH]c3ccccc23)s1	i	i	i	i	i	i
CC1(C)Oc2ccc(NC(=O)c3ccco3)cc2O1	63	i	i	i	i	i
CCOc1ccc(N=Nc2cc(C(C)C)ccc2O)cc1	i	26	i	i	i	i
O=C(NC1CCCCC1)NC1CC2CCC(C1)N2Cc1nnnn1Cc1ccc2c(c1)OCO2 (configuration not stated)	i	i	i	i	i	i
O=C(NCc1ccccc1)c1c[nH]c2cc3c(cc2c1=O)OCCO3	i	i	i	i	i	i
CN(C(=O)c1ccco1)c1nc2c(s1)CCCC2	77.3	i	i	i	i	i
COc1nc(C)ccc1-c1noc(-c2ccco2)n1	57.7	i	i	i	i	i
COc1ccc(CCNC(=O)COc2nncc3ccccc23)cc1	i	nt	i	i	i	i
O=C(Nc1ccccc1C(=O)N/N=C/c1ccco1)c1ccc(Cl)cc1	85	i	i	i	i	i
O=C(/C=C/c1ccco1)N1CCc2ccccc21	82	nt	i	i	i	i
Nc1cccc(-c2nc3cc(S(=O)(=O)c4ccc5oc(-c6cccc(N)c6)nc5c4)ccc3o2)c1	i	i	i	i	i	i
Cc1ccccc1C(=O)Nc1ccccc1C(=O)N/N=C\c1ccco1	i	i	i	i	i	i
COc1ccc(C)cc1NC(=S)N1CCN(S(C)(=O)=O)CC1	i	i	i	i	i	i
CCOC(=O)C1CCN(C(=S)Nc2cccc(C)c2C)CC1	i	i	i	i	i	i
CN(Cc1ccccc1)c1ccc(N2C(=O)CCC2=O)cc1[N+](=O)[O-]	i	nt	i	i	i	i
COc1ccc(C2CC23N=C(c2ccccc2)OC3=O)cc1 (configuration not stated)	i	43	i	i	i	i
COc1cc2c(cc1OC)CC(=O)NC=C2	i	nt	i	i	i	i
CC(=O)Nc1ccc(N=Cc2c(O)c(C(=O)Nc3ccccc3)cc3ccccc23)cc1	95	nt	i	103	70	i
CCCCCCSc1nsc(NC(=O)CCC)n1	i	nt	i	i	i	i
CCOC(=O)c1sc2nc(-c3cccnc3)ccc2c1N	77.0	nt	i	i	i	i
CCOc1cccc(C(=O)NNC(=O)CCC(=O)O)c1	i	i	i	i	i	i
Cc1cc(N2CCN(C(=O)c3ccco3)CC2)n2ncnc2n1	i	i	i	i	i	i
N/C(=N\c1nc2c(c(=O)[nH]1)CCCC2)Nc1ccccc1	i	i	i	i	i	i
Cc1ccc(-c2nc(-c3cccnc3)no2)c(C)c1	64.9	i	i	i	i	i
SMILES	FLuc inh counter	Measles CPE	Redox H2O2 prof	ABCG2 block	ABCB1 block	FLuc act counter
O=C(Nc1ccc2c(c1)OCO2)Nc1ccc2c(c1)OCO2	i	nt	i	i	i	i
COc1ccccc1N1CCN(c2nc3ccccn3c(=O)c2C=O)CC1	i	i	i	i	i	i
Cc1cc(NCCCn2ccnc2)n2ncc(-c3ccccc3)c2n1	87	i	i	i	i	i
COc1ccc(CCNC(=O)COC(=O)/C=C/c2ccc(OCC#N)c(OC)c2)cc1	i	i	i	i	i	i
O=C(CSCc1cccc(Br)c1)N1CCOCC1	i	i	i	i	i	i
COC(=O)c1cc(Br)c(=O)n(Cc2ccc(C(=O)O)cc2)c1	i	32	i	i	i	i
O=C(NCCOc1ccccc1)c1ccc2c(c1)OCO2	50.8	i	i	i	i	i
Cc1ccc2nc(NC(=S)NC(=O)c3cccs3)sc2c1	90	i	i	i	i	i
